Measurements from ChEMBL document CHEMBL4373706, “Discovery of Inhibitors of Aurora/PLK Targets as Anticancer Agents” (J Med Chem, 2019).

Assays:
A549 = experiment: Antiproliferative activity against human A549 cells measured after 48 hrs by MTT assay; type: functional, cell-based; conditions: A549, 48 h
Procedure, shortened: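 Cells were exposed to a range of compound concentrations for 48 h. MTT reagent was then added and absorbance read at 490 nm. Viability was normalized to vehicle control set as 100%, from n = 3 independent experiments, and IC50 was taken from the dose–response curves.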

[1] = Toxicity in BALB/c mouse xenografted with human HCT116 cells assessed as change in body weight at 1 to 5 mg/kg, iv administered every 3 days for 24 days measured post-last dose; type: organism-based; conditions: in vivo
[2] = Half life in Sprague-Dawley rat at 50 mg/kg, po administered via gastric gavage by LC-MS/MS analysis; type: ADME, organism-based; conditions: in vivo

What does the source list for `O=C(Nc1ccc2cc(C(=O)Nc3nccs3)ccc2c1)c1ccc(Cl)c(Cl)c1`?
IC50 (A549): 11.6 µM; Activity [1]: Non-Toxic; half-life [2]: 11.8 h
